# Bioassay records deposited in PubChem BioAssay by several laboratories.
# B2AR ag – agonists of human beta-2 adrenergic receptor inducing internalization; Am2.2-beta2AR cells, FAP receptor internalization, flow cytometry; 0.43% of 340,000 active; response, % (concentration not given with the values); P07550;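 active means response above a set limit, near 3 SD of response in nonfluorescent compounds, cut at about 42% in these data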
# TLR4-MyD88 BLA – blocks binding of human TLR4 to MyD88 | O00206+Q99836 | HeLa CL3-4 TLR4/MyD88 BLA complementation, FRET ratio | inhibition, % at 8.4 µM | 0.18% of 200,000 active | AID 861; in the data active means inhibition above about 25%;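 further: 0% = vehicle and 100% = reference inhibitor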
# NOD2-RIPK2 inh – inhibitors of human NOD2-RIPK2 interaction. O43353. CHO BLA complementation NOD2-RIPK2, CCF4 ratio. inhibition, % at 4.98 µM. 0.38% of 360,000 active. AID 624267; in the data active means inhibition above about 21%;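 further: 0% = vehicle only and 100% = reference blocker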
# Dynein cargo inh – dynein cargo transport inhibition | 0.47% of 220,000 active | 3617.4 mouse cells, GR-EGFP nuclear translocation imaging; test concentration mostly 20 µM; stimulated with dexamethasone, 1 µM; active compounds read low | z-score, hits read low | AID 1381;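 active means plate z-score of nuclear minus cytoplasmic receptor signal below a set negative limit, without overly bright fluorescence or cell loss, cut at about -3.5 in these data, passing the limit was not always enough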;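 further: z-score of nuclear minus cytoplasmic ring GR-EGFP intensity difference per well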
#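 Schedule: 48 h induction, then 1 h compound, then 30 min agonist, 37 °C. Buffer or medium: tetracycline-free induction medium containing charcoal-stripped FBS. Reagent: 1.0 µM final dexamethasone stimulus. Evaluation: nuclear versus cytoplasmic GR-EGFP signal, averaged per well. Signal: high-content fluorescence imaging after fixation.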
# TLR9-MyD88 block – blocks human TLR9 binding to MyD88; Q9NR96+Q99836; CHO BLA complementation TLR9-MyD88, CCF4 FRET ratio; inhibition, % at 4.98 µM; 0.21% of 340,000 active; AID 504734;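 active means inhibition above the mean over all tested compounds plus 3 SD, cut at about 21% in these data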;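 further: 0% = DMSO only wells and 100% = clavulanate BLA inhibitor control wells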
# ABHD5-PLIN5 inh – inhibitors of human ABHD5-perilipin-5 interaction; 0.78% of 360,000 active; Q00G26+Q8WTS1; inhibition, % at 4 µM; Split G. princeps luciferase complementation, luminescence, 4 h; AID 602281;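 active means inhibition above the mean inhibition across every tested compound plus 3 SD, cut at about 22% in these data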;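 further: 0% = DMSO only wells and the 100% control is not disclosed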
# Target sequence (Q00G26 whole entry, looked up): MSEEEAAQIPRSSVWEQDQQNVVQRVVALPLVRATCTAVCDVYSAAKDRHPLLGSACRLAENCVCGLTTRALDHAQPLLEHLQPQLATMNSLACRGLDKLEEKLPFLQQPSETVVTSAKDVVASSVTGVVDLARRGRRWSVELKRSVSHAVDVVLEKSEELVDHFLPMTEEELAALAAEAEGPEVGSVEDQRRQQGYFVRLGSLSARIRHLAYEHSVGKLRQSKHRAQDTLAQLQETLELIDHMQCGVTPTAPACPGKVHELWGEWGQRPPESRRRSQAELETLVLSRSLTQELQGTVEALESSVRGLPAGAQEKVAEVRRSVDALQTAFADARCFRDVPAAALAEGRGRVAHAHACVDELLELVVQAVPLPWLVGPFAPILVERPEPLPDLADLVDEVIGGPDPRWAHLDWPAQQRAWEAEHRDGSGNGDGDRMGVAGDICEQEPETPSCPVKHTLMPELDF
# Target sequence (Q8WTS1 whole entry, looked up): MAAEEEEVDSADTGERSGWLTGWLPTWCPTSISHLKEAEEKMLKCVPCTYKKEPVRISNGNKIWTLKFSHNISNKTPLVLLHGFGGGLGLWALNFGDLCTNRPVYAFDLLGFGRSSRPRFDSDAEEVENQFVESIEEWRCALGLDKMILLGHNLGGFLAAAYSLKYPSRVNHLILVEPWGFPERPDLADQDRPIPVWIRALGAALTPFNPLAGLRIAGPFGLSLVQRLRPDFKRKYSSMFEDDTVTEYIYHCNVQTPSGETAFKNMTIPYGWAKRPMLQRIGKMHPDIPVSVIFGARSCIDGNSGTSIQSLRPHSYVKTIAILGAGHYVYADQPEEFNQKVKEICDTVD
# * = called active by the depositor; . = no result given. Hits are enriched below; roughly 1.6% of the tested compounds scored in any of these assays.
SMILES,B2AR ag,TLR4-MyD88 BLA,NOD2-RIPK2 inh,Dynein cargo inh,TLR9-MyD88 block,ABHD5-PLIN5 inh
COc1ccc(S(=O)(=O)c2c(N)n(Cc3ccco3)c3nc4ccccc4nc23)cc1,-5,-1,-8,-0.64,-3,24*
Cc1cccc(C)c1NC(=O)C(c1ccccc1)n1c(=O)c(-c2ccccc2)nc2ccccc21 (configuration not stated),.,.,-13,.,.,0
CC[n+]1c(/C=C/c2ccc(OC)c(OC)c2)ccc2ccccc21,-3,.,10,.,7,14
COCC(=O)N/N=C(\C)CC(=O)Nc1ccccc1C(N)=O,-5,5,23*,-0.6,6,3
CCCS(=O)(=O)NC(=O)C1(C)CCCN(C(=O)c2cc(-c3cccs3)oc2C)C1 (configuration not stated),.,.,4,.,.,21
COc1ccccc1[C@H]1C(c2cccc(Cl)c2)=NN(c2ccccc2)[C@@H]1CO,8,.,37*,.,1,-11
O=C1c2ccccc2C(=O)N1OS(=O)(=O)c1ccc(F)cc1,0,.,-6,.,-3,4
CC(=O)Oc1cccc(/C=C2\Sc3ccccc3C2=O)c1,7,.,-2,-0.26,-10,22*
COc1ccc(C(=O)NC2CCc3ccccc32)cc1OC1CCN(C(C)C)CC1 (configuration not stated),0,.,4,.,-8,1
COC(=O)Cn1c(=NC(=O)c2cc(-c3cccs3)nc3ccccc23)sc2cc(S(N)(=O)=O)ccc21,6,-21,-14,-0.76,-1,26*
N#Cc1cccc(S(=O)(=O)NNC(=O)C23CC4CC(CC(C4)C2)C3)c1,-7,.,0,.,2,-9
Cc1oc(C(C)(C)C)cc1C(=O)Nc1cccc(/C=C\C(=O)O)c1,-24,4,-4,-0.68,-5,23*
CCSc1nc2ccccc2n1C(=O)/C=C/c1ccc(OC)c(OC)c1,42*,-3,3,-0.83,7,20
COc1ccc(C(=O)N2[C@@H](C(C)C)COc3cc(Br)ccc3S2(=O)=O)cc1,-4,.,4,.,-11,-14
CCc1ccc(/C=C2/SC(N3CCOCC3)=NC2=O)cc1,-8,.,6,-0.83,-5,-2
CC1(C(=O)NCc2cccc(C(F)(F)F)c2)CCN1C1Cc2ccccc2C1 (configuration not stated),.,.,11,.,.,6
C#CCOCCOCCOCCNc1nc(N2CCN(C(=O)CCCCCCCCCCNC(=O)[C@@H](CCC(=O)O)n3cc(CCCCCN)nn3)CC2)nc(N2CCN(C(=O)CCCCCCCCCCNC(=O)[C@H]([C@@H](C)CC)n3cc(CCCCCN)nn3)CC2)n1,52*,.,-1,.,5,51*
O=C(NCc1ccco1)c1ccc2sc([C@@H]3O[C@H](CO)[C@@H](O)[C@H]3O)nc2c1,.,.,5,.,.,2
COc1ccc(-c2cc3ccc(OC(C)C(=O)O)cc3oc2=O)cc1 (configuration not stated),4,.,7,.,0,22*
CN(c1ccccc1)S(=O)(=O)c1cccc(C(=O)NCC(c2cccs2)N2CCOCC2)c1 (configuration not stated),.,.,3,.,-1,0
CC(C)(C)C1=CC=C(C(C)(C)C)C(=O)C1=O,.,.,.,-3.7*,.,.
C[C@@H](NCCCn1ccc(NC(=O)OCc2ccccc2)nc1=O)c1cccc2ccccc12,44*,.,7,.,4,4
O=C(C[C@H]1C[C@@H]2c3cc(NC(=O)c4ccc5c(c4)OCO5)ccc3O[C@@H]2[C@H](CO)O1)NCc1cc(F)ccc1F,.,.,-8,.,10,-1
CN(C)S(=O)(=O)c1cccc(NC(=S)N/N=C/c2ccc(O)c(O)c2O)c1,8,.,-7,-1.2,5,-13
CN(CCOc1ccc(Cl)cc1)C(=O)c1cc(-c2ccco2)nc2ccccc12,30,.,2,.,4,0
SMILES,B2AR ag,TLR4-MyD88 BLA,NOD2-RIPK2 inh,Dynein cargo inh,TLR9-MyD88 block,ABHD5-PLIN5 inh
O=C(Nc1ccc2c(c1)oc1ccccc12)c1ccncc1,38,5,-5,-0.68,6,22*
CN(c1ccccc1)S(=O)(=O)c1cccc(NS(=O)(=O)c2cccc(C(=O)O)c2)c1,2,.,-1,.,-12,22*
CC(=O)Nc1cccc(-c2ccnc3c2CC(C)(C(=O)Nc2cccc(Oc4ccccc4)c2)O3)c1 (configuration not stated),.,.,-20,.,.,-3
O=Nc1c(O)ccc2cc(S(=O)(=O)O)ccc12,-5,.,4,.,4,13
Cn1c(=O)c2ccccc2n2c(CCl)nnc12,9,.,-2,.,-2,23*
O=c1c2c3nc4ccccc4nc3n(-c3ccc4c(c3)OCCO4)c2ncn1C1CCCC1,53*,.,5,.,-3,-1
O=C1Nc2ccccc2/C1=C/c1cnc(-c2ccccc2)[nH]1,-11,.,10,-1.8,11,2
COc1cc(NC(=O)Cn2ncc3c2-c2ccccc2OC3)cc(OC)c1OC,4,0,30*,-1,0,1
CC1(C(=O)Nc2cccc(C(F)(F)F)c2)Cc2c(-c3ccc4c(c3)OCO4)ccnc2O1 (configuration not stated),.,.,4,.,.,-5
Cc1ccc(C)c(C(=O)COc2ccc(C)nc2[N+](=O)[O-])c1,3,-3,1,-4.3*,-5,-2
COC(=O)c1ccccc1NC(=O)c1nc(S(=O)(=O)Cc2ccccc2)ncc1Cl,52*,.,2,.,8,-2
CCOC(=O)c1c(C)[nH]c(C(=O)COC(=O)/C=C/c2ccc3c(c2)OCO3)c1C,53*,1,-3,0.67,-4,0
CN(CCc1ccccc1)C(=O)c1cccc(NC(=O)Cc2cccc(NC(=O)C3CCCN(C(=O)c4ccccc4)C3)c2)c1 (configuration not stated),1,.,1,.,-12,0
COc1ccc(OCCNC(=O)/C=C/c2ccc([N+](=O)[O-])cc2)cc1,3,-8,-9,-0.9,1,0
COC(=O)c1ccc(C2NC(=S)N(c3ccccc3)C(C)=C2C(=O)Nc2ccccc2OC)cc1 (configuration not stated),46*,1,-12,1.8,0,6
COc1ccccc1[C@@H]1C(c2cccc(Cl)c2)=NN(c2ccccc2)[C@H]1C(=O)N1CCOC1=O,4,-10,7,0.35,5,3
COc1ncccc1C(=O)N1CCCC(C(=O)Nc2cccc(-c3ccc(F)cc3)c2)C1 (configuration not stated),.,.,-4,.,-2,11
O=C(C=P(c1ccccc1)(c1ccccc1)c1ccccc1)c1ccccc1-c1ccccc1C(=O)C=P(c1ccccc1)(c1ccccc1)c1ccccc1,104*,.,15,.,13,26*
COc1ccccc1CCNC(=O)C1CCN(c2nnc(C)c3c(C)n(-c4ccc(C)cc4)nc23)CC1,31,.,5,.,2,11
Clc1ccc(C2=NN(c3ccccc3)C(c3ccco3)C2)cc1 (configuration not stated),6,.,-5,0.55,-14,-1
